Results from ChEMBL document CHEMBL1138035, “Antitumor agents. 250. Design and synthesis of new curcumin analogues as potential anti-prostate cancer agents” (J Med Chem, 2006).

Key:
LNCaP [1] = assay: Cytotoxicity against human LNCaP cell line; type: functional, cell-based
PC-3 [2] = assay: Cytotoxicity against human PC3 cell line; type: functional, cell-based
PC-3 [3] = assay: Inhibition of growth of human PC3 cell line at 20 ug/ml; type: functional
How it was run: (§1)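 Growth assay in human prostate cancer cells (LNCaP in RPMI, PC-3 in DMEM, each with 10% fetal calf serum and antibiotics). Cells were exposed to compound for 2 days. Value is % inhibition of cell growth at 20 μg/ml. Variation between replicate experiments was ≤5%.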

[4] = target: T1, Androgen receptor (Homo sapiens) (UniProt P10275); assay: Antiandrogenic activity against human LNCaP cell line by AR transactivation assay in presence of […] at 5 uM; type: functional, cell-based
T1 sequence (whole entry): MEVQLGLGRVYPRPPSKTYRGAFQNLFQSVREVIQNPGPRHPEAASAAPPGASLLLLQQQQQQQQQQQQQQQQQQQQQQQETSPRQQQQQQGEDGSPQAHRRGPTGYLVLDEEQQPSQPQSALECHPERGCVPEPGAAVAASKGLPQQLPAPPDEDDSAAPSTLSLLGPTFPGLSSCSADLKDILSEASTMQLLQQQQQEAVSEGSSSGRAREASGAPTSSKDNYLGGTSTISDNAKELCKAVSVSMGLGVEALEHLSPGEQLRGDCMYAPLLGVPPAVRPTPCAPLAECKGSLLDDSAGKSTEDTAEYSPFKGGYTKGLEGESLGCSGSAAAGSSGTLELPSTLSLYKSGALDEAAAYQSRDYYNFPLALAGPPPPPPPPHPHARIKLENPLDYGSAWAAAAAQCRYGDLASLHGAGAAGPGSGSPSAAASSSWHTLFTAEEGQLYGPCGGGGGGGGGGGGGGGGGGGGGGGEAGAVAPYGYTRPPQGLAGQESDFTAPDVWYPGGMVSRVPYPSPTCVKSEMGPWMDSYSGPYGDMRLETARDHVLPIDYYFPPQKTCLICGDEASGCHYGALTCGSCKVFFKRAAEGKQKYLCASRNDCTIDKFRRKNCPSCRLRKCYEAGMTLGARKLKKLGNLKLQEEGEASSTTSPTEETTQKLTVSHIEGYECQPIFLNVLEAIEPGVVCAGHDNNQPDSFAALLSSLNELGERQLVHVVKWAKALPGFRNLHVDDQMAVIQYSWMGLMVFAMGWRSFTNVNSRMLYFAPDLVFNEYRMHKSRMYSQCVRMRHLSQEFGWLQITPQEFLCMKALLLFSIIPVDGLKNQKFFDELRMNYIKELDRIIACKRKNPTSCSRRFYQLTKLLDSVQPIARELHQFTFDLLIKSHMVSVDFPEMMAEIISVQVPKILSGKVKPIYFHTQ
How it was run: (§2)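 LNCaP cells (endogenous mutant AR), kept in RPMI with 10% fetal calf serum and antibiotics, were plated 48 h before transfection. They were transfected for 5 h (SuperFect) with MMTV-luciferase reporter plus pRL-SV40 internal control, then moved to RPMI with 10% charcoal dextran-stripped serum. After 24 h, cells got 1 nM DHT plus compound for 24 h. Read-out was dual luciferase normalized to the internal control, as % of DHT-alone transactivation.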

[5] = target: T1, Androgen receptor (Homo sapiens); assay: Antiandrogenic activity against human PC3 cell line transfected with wild-type AR by AR transactivation assay in presence of […] at 5 uM; type: functional, cell-based; conditions: PC-3
How it was run: (§3)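 PC-3 host cells (no functional AR), kept in DMEM with 10% fetal calf serum and antibiotics, were plated 24 h before transfection. They were transfected for 5 h (SuperFect) with wild-type AR plasmid pSG5AR, MMTV-luciferase reporter and pRL-SV40 control, then moved to DMEM with 10% charcoal-stripped serum. After 24 h, cells got 1 nM DHT plus compound for 24 h. Dual-luciferase signal was normalized to the internal control and given as % of DHT-only.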

LNCaP [6] = assay: Inhibition of growth of human LNCaP cell line at 20 ug/ml; type: functional; how it was run: as §1
[7] = target: T1, Androgen receptor (Homo sapiens); assay: Antiandrogenic activity against human LNCaP cell line by AR transactivation assay in presence of […] at 3 uM; type: functional, cell-based; how it was run: as §2
[8] = target: T1, Androgen receptor (Homo sapiens); assay: Antiandrogenic activity against human PC3 cell line transfected with wild-type AR by AR transactivation assay in presence of […] at 3 uM; type: functional, cell-based; conditions: PC-3; how it was run: as §3
[9] = Homo sapiens, PC-3, read-out: IC50

SMILES	IC50 (LNCaP [1]) [µM]	IC50 (PC-3 [2]; [9]) [µM]	also measured
CCOC(=O)CC/C(C(=O)/C=C/c1ccc(OC2CCCCO2)c(OC)c1)=C(O)\C=C\c1ccc(OC2CCCCO2)c(OC)c1 (stereo not given)	4.2	12.3	
COc1ccc(/C=C/C(=O)/C=C/c2ccc(OC)c(OC)c2)cc1OC	3.4	3.8	
COc1ccc(/C=C/C(=O)/C=C(O)/C=C/c2ccc(OC)cc2OC)c(OC)c1	11.8		inhibition at 20 µg/mL (PC-3 [3]): 45%
CCOC(=O)CC/C(C(=O)/C=C/c1ccc(OC)c(OC)c1)=C(O)\C=C\c1ccc(O)c(OC)c1	2.1	6.3	
CCOC(=O)CC/C(C(C)=O)=C(O)\C=C\c1ccc(O)c(OC)c1	51.5	43.7	
COc1ccc(/C=C/C(=O)C(/C=C/CO)=C(O)/C=C/c2ccc(OC)c(OC)c2)cc1OC	0.2	1.3	
COc1cc(/C=C/C(=O)/C(C(C)=O)=C(O)/C=C/c2ccc(O)c(OC)c2)ccc1O	8.8	23.4	
Cc1cc(/C=C/C(=O)/C=C(O)/C=C/c2ccc(O)c(C)c2)ccc1O	1.8		IC50 (PC-3 [2]; pc-3): 4.8 µM
CCO/C(O)=C/C=C(C(=O)/C=C/c1ccc(O)c(OC)c1)C(=O)/C=C/c1ccc(O)c(OC)c1	7	11.7	
COc1cc(/C=C/C(O)=C/C(=O)/C=C/c2ccc[nH]2)ccc1O	13.6	15.4	
COc1ccc(/C=C/C(=O)/C=C(O)/C=C/c2ccc(OC)c(C)c2)cc1C	7.7	> 27.4	inhibition at 20 µg/mL (PC-3 [3]): 44%
COc1ccc(/C=C/C(=O)C(/C=C/C#N)=C(O)/C=C/c2ccc(OC)c(OC)c2)cc1OC	0.2	0.7	Activity [4]: 42%; Activity [5]: 68%
CCOC(=O)CC/C(C(=O)/C=C/c1ccc(O)c(OC)c1)=C(O)\C=C\c1ccc(O)c(OC)c1	1.5	5.1	Activity [4]: 4%; Activity [5]: 13%
CCO/C(O)=C/C=C(C(=O)/C=C/c1ccc(OC)c(OC)c1)C(=O)/C=C/c1ccc(OC)c(OC)c1	0.2	1	Activity [4]: 6%; Activity [5]: 40%
COc1ccc(/C=C/C(=O)C(C)(F)C(=O)/C=C/c2ccc(OC)c(OC)c2)cc1OC	6.4	4.6	
CCOC(=O)CC\C(C(=O)/C=C/C=C/c1ccc(O)c(OC)c1)=C(O)/C=C/C=C/c1ccc(O)c(OC)c1	3.1	6.4	
COc1ccc(/C=C/C(=O)CC(O)/C=C/c2ccc(OC)c(OC)c2)cc1OC (stereo not given)	17.7	18.4	
CCNC(=O)/C=C/C(C(=O)/C=C/c1ccc(OC)c(OC)c1)=C(O)\C=C\c1ccc(OC)c(OC)c1	0.6	1.2	
COc1ccc(/C=C/C(=O)/C=C/c2ccc(OC)cc2OC)c(OC)c1	21.8	18.7	
COc1ccc(/C=C/C(=O)/C=C(O)/C=C/c2ccc(OC)c(O)c2)cc1O	10.9	8.6	
COc1cc(OC)c(OC)cc1/C=C/C(O)=C/C(C)=O	12.5	10.5	
COc1ccc(/C=C/C(=O)C(C)C(=O)/C=C/c2ccc(OC)c(OC)c2)cc1OC	5.8	3.5	
COc1ccc(/C=C/C(=O)/C=C(O)/C=C/c2ccc(OC)c(OC)c2)cc1OC	1.3	1.1	
COc1ccc(/C=C/C(O)=C/C(C)=O)cc1O	5.3	6.1	

SMILES	IC50 (LNCaP [1]) [µM]	IC50 (PC-3 [2]; [9]) [µM]	also measured
COc1ccc(/C=C/C(O)=C/C(C)=O)c(OC)c1OC	5.8	7.8	
COc1ccc(/C=C/C(=O)NC(=O)/C=C/c2ccc(OC)c(OC)c2)cc1OC	2.2	> 10	inhibition at 20 µg/mL (PC-3 [3]): 36%
COc1cc(OC)c(OC)cc1/C=C/C(=O)/C=C(O)/C=C/c1ccc(OC)c(OC)c1	8.6	8.2	
COc1cc(/C=C/C(=O)CC(=O)/C=C/c2ccc(O)c(OC)c2)ccc1O [CURCUMIN]	3.8	7.7	
COc1ccc(/C=C/C(O)=C/C(=O)/C=C/c2ccc(OC)c(OC)c2OC)cc1OC	7.7	9.1	
COc1cc(/C=C/C(O)=C/C(=O)/C=C/c2ccc(CO)o2)ccc1O	7.3	9	
COc1ccc(/C=C/C(=O)/C=C(O)/C=C/c2ccc(OC)c(OC)c2OC)c(OC)c1OC	4.8	8.1	
COc1cc(/C=C/C(O)=C/C(C)=O)ccc1O	6.2	8	
COc1ccc(/C=C/C(O)=C/C(C)=O)cc1OC	6.6	7	
COc1cc(/C=C/C(=O)/C=C(O)/C=C/c2ccc(OCC=C(C)C)c(OC)c2)ccc1OCC=C(C)C	6.1	> 19.8	inhibition at 20 µg/mL (PC-3 [3]): 41%
CCOC(=O)CCC(F)(C(=O)/C=C/c1ccc(O)c(OC)c1)C(=O)/C=C/c1ccc(O)c(OC)c1	6.3	9.8	
CCOC(=O)CCC(F)(C(=O)/C=C/c1ccc(OC2CCCCO2)c(OC)c1)C(=O)/C=C/c1ccc(OC2CCCCO2)c(OC)c1 (stereo not given)	7.3	6.3	
COc1ccc(/C=C/C(O)=C/C(=O)/C=C/c2ccc(OC)c(OC)c2)cc1O	4.8	5.5	
COc1cc(/C=C/C=C/C(=O)/C=C(O)/C=C/C=C/c2ccc(O)c(OC)c2)ccc1O	4.4	10.6	
CCOc1ccc(/C=C/C(=O)/C=C(O)/C=C/c2ccc(OCC)c(OC)c2)cc1OC	6.5	20.3	
COc1cc(OC)c(OC)cc1/C=C/C(=O)/C=C(O)/C=C/c1cc(OC)c(OC)cc1OC	2.9	2.4	
COc1cc(/C=C/C(=O)/C=C(O)/C=C/c2ccc(OC)c(OC)c2)ccc1O	3.3	6	
COc1ccc(/C=C/C(O)=C/C(C)=O)c(OC)c1	9.9	12.3	
COc1cc(/C=C/C(=O)/C=C/c2ccc(O)c(OC)c2)ccc1O	1.4	2.4	
COc1cc(/C=C/C(O)=C/C(=O)/C=C/c2cccs2)ccc1O	6.3	7.7	
O=C(/C=C(O)/C=C/c1ccc(CO)o1)/C=C/c1ccc(CO)o1			inhibition at 20 µg/mL (LNCaP [6]): 37%; inhibition at 20 µg/mL (PC-3 [3]): 37%
CCO/C(O)=C/C=C(C(=O)/C=C/c1ccc(OC2CCCCO2)c(OC)c1)C(=O)/C=C/c1ccc(OC2CCCCO2)c(OC)c1 (stereo not given)	2.6	3.1	Activity [7]: 54%; Activity [8]: 46%
COc1ccc(CCC(=O)CC(O)CCc2ccc(OC)c(OC)c2)cc1OC (stereo not given)	10.8		inhibition at 20 µg/mL (PC-3 [3]): 33%
